Data: article PMC9359741 (Clinical Cancer Research, 2022)
Like-named read-outs stand apart in the source and are kept apart here.

What was measured:
[1] = test system: selected advanced solid tumors; assay: Phase 1b efficacy; format: in vivo, human; details: for ORR, % (95% CI) / ir-ORR, % (95% CI): confirmed
In short: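 Oral test compound 200–400 mg QD plus anti-PD-1 antibody 2 mg/kg IV Q3W in patients with measurable or evaluable disease. Investigator assessed best response per RECIST v1.1, with immune-related response also evaluated. ORR used confirmed responses with two-sided 95% CI (Clopper–Pearson exact binomial). All patients receiving ≥1 dose were analysed. PD-L1 status came from screening tissue tested locally.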

[2] = test system: patients with selected advanced solid tumors; format: in vivo, human
In short: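 Adults (≥18 y) with histologically or cytologically confirmed selected advanced solid tumours. Oral test compound started at 200 mg QD, with planned escalation to 400 mg QD, plus anti-PD-1 antibody 2 mg/kg IV every 3 weeks. DLT incidence defined the MTD (DLT criteria in supplement). AEs and lab abnormalities were graded by CTCAE v4.03 in all patients given ≥1 dose and summarized descriptively.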

For `Cc1cccc(Cn2nc(C3CC3)c3c(NC(=O)c4cnc5cc(OCCN6CCN(C)CC6)ccn45)cccc32)n1` [ARRY-382], the “Median OS” value ([1]; 200-mg cohort) was 14.7 [95% CI, 5.2–not reached (NR)] months, the “Median PFS” value ([1]; 200-mg cohort) was 4.7 (95% CI, 1.4–33.1) months and the “Median irPFS per irRC” value ([1]; 200-mg cohort) was 3.0 (95% CI, 1.4–16.1) months. For the same compound, the “DOR of confirmed PR” value ([1]; 200-mg cohort, 1 patient with MSI-High PDA) was 29.2 months, the “Median OS” value ([1]; 300-mg cohort) was 6.5 (95% CI, 1.0–NR) months and the “Median PFS” value ([1]; 300-mg cohort) was 2.3 (95% CI, 1.3–5.7) months. For the same compound, the “Median irPFS per irRC” value ([1]; 300-mg cohort) was 2.5 (95% CI, 1.4–7.1) months, the “DOR of confirmed PR” value ([1]; 300-mg cohort, 1 patient with ovarian cancer) was 3.1 months and the “Median OS” value ([1]; 400-mg cohort) was 7.4 (95% CI, 2.1–14.1) months. For the same compound, the “Median PFS” value ([1]; 400-mg cohort) was 1.4 (95% CI, 0.5–2.6) months, the “Median irPFS per irRC” value ([1]; 400-mg cohort) was 1.3 (95% CI, 0.5–1.5) months and the “Best overall response: CR” value ([1]; ARRY-382 200 mg, N = 6) was 0 (0.0) n (%). The “Best overall response: NE” value ([1]; ARRY-382 200 mg, N = 6) was 1 (16.7) n (%), the “Best overall response: PD” value ([1]; ARRY-382 200 mg, N = 6) was 1 (16.7) n (%) and the “Best overall response: PR” value ([1]; ARRY-382 200 mg, N = 6) was 1 (16.7) n (%). For the same compound, the “Best overall response: SD” value ([1]; ARRY-382 200 mg, N = 6) was 3 (50.0) n (%), the “Immune-related best overall response: CR” value ([1]; ARRY-382 200 mg, N = 6) was 0 (0.0) n (%) and the “Immune-related best overall response: NE” value ([1]; ARRY-382 200 mg, N = 6) was 1 (16.7) n (%). The “Immune-related best overall response: PD” value ([1]; ARRY-382 200 mg, N = 6) was 1 (16.7) n (%), the “Immune-related best overall response: PR” value ([1]; ARRY-382 200 mg, N = 6) was 1 (16.7) n (%) and the “Immune-related best overall response: SD” value ([1]; ARRY-382 200 mg, N = 6) was 3 (50.0) n (%). For the same compound, the “Best overall response: CR” value ([1]; ARRY-382 300 mg, N = 6) was 0 (0.0) n (%), the “Best overall response: NE” value ([1]; ARRY-382 300 mg, N = 6) was 0 (0.0) n (%) and the “Best overall response: PD” value ([1]; ARRY-382 300 mg, N = 6) was 3 (50.0) n (%). The “Best overall response: PR” value ([1]; ARRY-382 300 mg, N = 6) was 1 (16.7) n (%), the “Best overall response: SD” value ([1]; ARRY-382 300 mg, N = 6) was 2 (33.3) n (%) and the “Immune-related best overall response: CR” value ([1]; ARRY-382 300 mg, N = 6) was 0 (0.0) n (%). For the same compound, the “Immune-related best overall response: NE” value ([1]; ARRY-382 300 mg, N = 6) was 2 (33.3) n (%), the “Immune-related best overall response: PD” value ([1]; ARRY-382 300 mg, N = 6) was 0 (0.0) n (%) and the “Immune-related best overall response: PR” value ([1]; ARRY-382 300 mg, N = 6) was 1 (16.7) n (%). For the same compound, the “Immune-related best overall response: SD” value ([1]; ARRY-382 300 mg, N = 6) was 3 (50.0) n (%), the “Best overall response: CR” value ([1]; ARRY-382 400 mg, N = 7) was 0 (0.0) n (%) and the “Best overall response: NE” value ([1]; ARRY-382 400 mg, N = 7) was 2 (28.6) n (%). The “Best overall response: PD” value ([1]; ARRY-382 400 mg, N = 7) was 5 (71.4) n (%), the “Best overall response: PR” value ([1]; ARRY-382 400 mg, N = 7) was 0 (0.0) n (%) and the “Best overall response: SD” value ([1]; ARRY-382 400 mg, N = 7) was 0 (0.0) n (%). The “Immune-related best overall response: CR” value ([1]; ARRY-382 400 mg, N = 7) was 0 (0.0) n (%), the “Immune-related best overall response: NE” value ([1]; ARRY-382 400 mg, N = 7) was 4 (57.1) n (%) and the “Immune-related best overall response: PD” value ([1]; ARRY-382 400 mg, N = 7) was 1 (14.3) n (%). For the same compound, the “Immune-related best overall response: PR” value ([1]; ARRY-382 400 mg, N = 7) was 0 (0.0) n (%), the “Immune-related best overall response: SD” value ([1]; ARRY-382 400 mg, N = 7) was 2 (28.6) n (%) and the “Best overall response: CR” value ([1]; Total, N = 19) was 0 (0.0) n (%). The “Best overall response: NE” value ([1]; Total, N = 19) was 3 (15.8) n (%), the “Best overall response: PD” value ([1]; Total, N = 19) was 9 (47.4) n (%) and the “Best overall response: PR” value ([1]; Total, N = 19) was 2 (10.5) n (%). For the same compound, the “Best overall response: SD” value ([1]; Total, N = 19) was 5 (26.3) n (%), the “Immune-related best overall response: CR” value ([1]; Total, N = 19) was 0 (0.0) n (%) and the “Immune-related best overall response: NE” value ([1]; Total, N = 19) was 7 (36.8) n (%). For the same compound, the “Immune-related best overall response: PD” value ([1]; Total, N = 19) was 2 (10.5) n (%), the “Immune-related best overall response: PR” value ([1]; Total, N = 19) was 2 (10.5) n (%) and the “Immune-related best overall response: SD” value ([1]; Total, N = 19) was 8 (42.1) n (%). For the same compound, the “ORR, % (95% CI)” value ([1]; ARRY-382 200 mg, N = 6) was 16.7 (0.4–64.1) %, the “ir-ORR, % (95% CI)” value ([1]; ARRY-382 200 mg, N = 6) was 16.7 (0.4–64.1) % and the “ORR, % (95% CI)” value ([1]; ARRY-382 300 mg, N = 6) was 16.7 (0.4–64.1) %. For the same compound, the “ir-ORR, % (95% CI)” value ([1]; ARRY-382 300 mg, N = 6) was 16.7 (0.4–64.1) %, the “ORR, % (95% CI)” value ([1]; ARRY-382 400 mg, N = 7) was 0.0 (0.0–41.0) % and the “ir-ORR, % (95% CI)” value ([1]; ARRY-382 400 mg, N = 7) was 0.0 (0.0–41.0) %. For the same compound, the “ORR, % (95% CI)” value ([1]; Total, N = 19) was 10.5 (1.3–33.1) %, the “ir-ORR, % (95% CI)” value ([1]; Total, N = 19) was 10.5 (1.3–33.1) % and the “Patients with DLTs” value ([2]; 300-mg cohort: Grade 3 acute pancreatitis) was 1/6. The “Patients with DLTs” value ([2]; 400-mg cohort: Grade 2 increased CPK, Grade 3 increased ALT, AST and bilirubin) was 2/7, the “MTD (and RP2D) of ARRY-382 in combination with pembrolizumab” value ([2]; Phase 1b) was 300 mg QD and the “Patients with a Grade 4 AE” value ([2]; Phase 1b) was 6 (31.6%) n (%). The “Patients with a grade 3 AE” value ([2]; Phase 1b) was 9 (47.4%) n (%), the “Patients with ≥1 TEAE” value ([2]; Phase 1b) was 94.7% and the “Permanently discontinued due to AEs” value ([2]; Phase 1b) was 2 (10.5%) n (%).
